From ChEMBL document CHEMBL3124866, “Small molecular antibacterial peptoid mimics: the simpler the better!” (J Med Chem, 2014)
≈ marks a conversion by molar mass, not a printed value. Calls of active or inactive are those of the source. No cut-off for these calls is given here. Residues, ends and D or L forms follow the SMILES beside them.

How the values were obtained:
[1] = test system: Escherichia coli; test: Antibacterial activity against drug-sensitive Escherichia coli MTCC 443 assessed as disruption of cell membrane at 10 X MIC after 2 hrs by field-emission scanning electron microscopic analysis; format: functional, organism-based
Outline: (§1)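 Cells grown 6 h (E. coli in LB, S. aureus in yeast-dextrose broth) were resuspended at 10^6 cells/mL in nutrient media pH 7.4. They were treated at 10× MIC at 37 °C for 2 h with 250 rpm shaking, beside an untreated control. Cells were pelleted, dehydrated through a 30–100% ethanol series and dried on silicon wafer. S. aureus was sputter-coated; E. coli was imaged uncoated by FESEM.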

[2] = test system: Escherichia coli; test: Ratio of MSI-78 MIC to compound MIC for Escherichia coli; format: functional
[3] = test system: Escherichia coli; test: Antibacterial activity against drug-sensitive Escherichia coli MTCC 443 assessed as merging of dead bacteria with each other at 10 X MIC after 2 hrs by field-emission scanning electron microscopic analysis; format: functional, organism-based; outline: as §1
[4] = test system: Staphylococcus aureus; test: Antibacterial activity against drug-sensitive Staphylococcus aureus MTCC 737 assessed as change in cell membrane morphology at 10 X MIC after 1.5 hrs by SYTO and propidium iodide staining-based fluorescence microscopic analysis; format: functional, organism-based
Outline: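 Suspension at 10^9 cells/mL was treated at 10× MIC for 1.5 h, beside an untreated control. Cells were pelleted, resuspended in PBS and mixed with a probe mix of 3.0 µM SYTO 9 and 15.0 µM PI. After 15 min in the dark, cells were examined by fluorescence microscopy.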

[5] = test system: Escherichia coli; test: Antibacterial activity against drug-sensitive Escherichia coli MTCC 443 after 24 hrs by broth microdilution assay; format: functional; conditions: MTCC 443, 24 h
Outline: (§2)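 Bacteria grown 6 h to ~10^9 cfu/mL and diluted to 10^5 cfu/mL in nutrient media. Growth media were LB (E. coli), yeast-dextrose broth (S. aureus, P. aeruginosa) and BHI (E. faecium). Compound was serially diluted in water and added 1:3 to bacteria, then incubated 37 °C for 24 h with OD600 read-out. Triplicate ODs were sigmoid-fitted; MIC was taken where OD matched the no-bacteria control. At least two independent experiments.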

[6] = test system: Enterococcus faecium; test: Antibacterial activity against vancomycin-resistant Enterococcus faecium ATCC 51559 after 24 hrs by broth microdilution assay; format: functional; conditions: ATCC 51559, 24 h
Outline: (§3)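 MIC by broth microdilution. Cultures were grown 6 h to ~10^9 cfu/mL, then diluted to 10^5 cfu/mL. Media: yeast-dextrose broth for MRSA, BHI for VRE, and beef extract/peptone nutrient broth for K. pneumoniae. Compounds were serially diluted in water, 50 µL added to 150 µL cells, and incubated 24 h at 37 °C. OD600 triplicates were sigmoid-fitted; MIC is the point where OD equals the no-bacteria control. Mean ± SEM of ≥2 experiments.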

[7] = test system: Enterococcus faecium; test: Antibacterial activity against drug-sensitive Enterococcus faecium ATCC 19634 after 24 hrs by broth microdilution assay; format: functional; conditions: ATCC 19634, 24 h; outline: as §2
[8] = test system: Staphylococcus aureus; test: Antibacterial activity against drug-sensitive Staphylococcus aureus MTCC 737 assessed as formation of blebs and holes at 10 X MIC after 2 hrs by field-emission scanning electron microscopic analysis; format: functional, organism-based; outline: as §1
[9] = test system: Staphylococcus aureus; test: Bactericidal activity against methicillin-resistant Staphylococcus aureus ATCC 33591 at 3 X MIC after 6 hrs by time-kill assay; format: functional, organism-based
Outline: (§4)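 Time-kill: MRSA (~1.8×10^6 CFU/mL in fresh media) exposed at 37 °C to compound at 1×, 3× or 6× MIC. Aliquots taken at 0, 1, 2, 3, 6 and 24 h, 10-fold serially diluted in 0.9% saline, plated on yeast-dextrose agar, incubated overnight at 37 °C. Colonies counted, expressed as log10 CFU/mL.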

[10] = test system: Staphylococcus aureus; test: Bactericidal activity against methicillin-resistant Staphylococcus aureus ATCC 33591 at 6 X MIC after 1 hr by time-kill assay; format: functional; outline: as §4
[11] = test system: Staphylococcus aureus; test: Antibacterial activity against drug-sensitive Staphylococcus aureus MTCC 737 after 24 hrs by broth microdilution assay; format: functional; conditions: MTCC 737, 24 h; outline: as §2
[12] = test system: Klebsiella pneumoniae; test: Antibacterial activity against beta-lactam-resistant Klebsiella pneumoniae ATCC 700603 after 24 hrs by broth microdilution assay; format: functional; conditions: ATCC 700603, 24 h; outline: as §3
[13] = test system: Staphylococcus aureus; test: Antibacterial activity against drug-sensitive Staphylococcus aureus MTCC 737 assessed as inner cytoplasmic membrane permeabilization at 2 X MIC to 4 X MIC measured up to 10 mins by propidium iodide staining-based fluorescence assay; format: functional, organism-based
Outline: (§5)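 Mid-log S. aureus were harvested, washed and resuspended in 5 mM HEPES/5 mM glucose pH 7.2 containing 15 µM propidium iodide. Compound was added and PI uptake followed as fluorescence increase (ex 535 nm, em 617 nm) for 10 min.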

[14] = test system: Staphylococcus aureus; test: Antibacterial activity against methicillin-resistant Staphylococcus aureus ATCC 33591 after 24 hrs by broth microdilution assay; format: functional; conditions: ATCC 33591, 24 h; outline: as §3
[15] = test system: Pseudomonas aeruginosa; test: Antibacterial activity against drug-sensitive Pseudomonas aeruginosa ATCC 4676 at MIC to 2 X MIC measured […] by DiSC3(5) dye-based fluorimetric analysis; format: functional, organism-based
Outline: (§6)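 Mid-log cells were washed and resuspended at 10^8 cfu/mL in 5 mM glucose, 5 mM HEPES and 100 mM KCl (1:1:1). They were loaded with 2 µM DiSC3(5) for 10 min (S. aureus) or 20 min (P. aeruginosa, E. coli), then stabilized 2 min at room temperature. Compound was added and depolarization read as fluorescence increase (ex 622 nm, em 670 nm) over 10 min.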

[16] = Hemolytic activity in human erythrocytes after 1 hr by spectrophotometric analysis; format: ADME, cell-based, Erythrocyte
Outline: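 Heparinized fresh human erythrocytes at 5 vol% in PBS pH 7.4 were mixed 3:1 with serially diluted compound and held 1 h at 37 °C. Plates were centrifuged and supernatant A540 read. Hemolysis was scaled between an untreated control and a Triton X-100 (100% lysis) control. HC50 is the mean of at least two independent triplicate experiments.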

[17] = test system: Pseudomonas aeruginosa; test: Antibacterial activity against drug-sensitive Pseudomonas aeruginosa ATCC 4676 after 24 hrs by broth microdilution assay; format: functional; conditions: ATCC 4676, 24 h; outline: as §2
[18] = Therapeutic index, ratio of HC50 for human erythrocytes to MIC for drug-sensitive Pseudomonas aeruginosa ATCC 4676; conditions: read-out: TI
[19] = test system: Staphylococcus aureus; test: Antibacterial activity against drug-sensitive Staphylococcus aureus MTCC 737 assessed as cytoplasmic membrane depolarization at MIC to 4 X MIC measured […] by DiSC3(5) dye-based fluorimetric analysis; format: functional, organism-based; outline: as §6
[20] = Retention time of the compound by HPLC analysis; format: physicochemical
[21] = test system: Escherichia coli; test: Antibacterial activity against Escherichia coli ATCC 25922 after 24 hrs by broth microdilution assay; format: functional; conditions: ATCC 25922, 24 h
[22] = test system: Staphylococcus aureus; test: Antibacterial activity against Staphylococcus aureus ATCC 29213 after 24 hrs by broth microdilution assay; format: functional; conditions: ATCC 29213, 24 h
[23] = test system: Pseudomonas aeruginosa; test: Antibacterial activity against Pseudomonas aeruginosa ATCC 27853 after 24 hrs by broth microdilution assay; format: functional; conditions: ATCC 27853, 24 h
[24] = test system: Enterococcus faecium; test: Antibacterial activity against Enterococcus faecium ATCC 29212 after 24 hrs by broth microdilution assay; conditions: ATCC 29212, 24 h
[25] = test system: Escherichia coli; test: Antibacterial activity against drug-sensitive Escherichia coli MTCC 443 assessed as outer cytoplasmic membrane permeabilization at MIC measured up to 10 mins by N-phenylnaphthylamine dye-based fluorescence assay; format: functional, organism-based
Outline: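 Mid-log E. coli (6 h, 10^8 cells/mL) were washed and resuspended in 5 mM glucose/5 mM HEPES pH 7.2 with 10 µM NPN. Compound was added in water. Outer membrane uptake of NPN was followed as fluorescence increase (ex 350 nm, em 420 nm) for 10 min.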

[26] = test system: Staphylococcus aureus; test: Antibacterial activity against drug-sensitive Staphylococcus aureus MTCC 737 assessed as inner cytoplasmic membrane permeabilization at MIC measured up to 10 mins by propidium iodide staining-based fluorescence assay; format: functional, organism-based; outline: as §5
[27] = test system: Escherichia coli; test: Antibacterial activity against drug-sensitive Escherichia coli MTCC 443 at MIC measured […] by DiSC3(5) dye-based fluorimetric analysis; format: functional, organism-based; outline: as §6
[28] = test system: Staphylococcus aureus; test: Antibacterial activity against drug-sensitive Staphylococcus aureus MTCC 737 preincubated for 3 hrs in 50% human plasma measured after 24 hrs by broth microdilution assay; format: functional; conditions: MTCC 737, Plasma
Outline: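 Plasma was separated by centrifuging fresh human blood. Compound at 1600 µg/mL in 50% plasma was preincubated at 37 °C for 0, 3 or 6 h. Two-fold dilutions were added 1:3 to S. aureus at 10^5 cfu/mL and incubated 37 °C for 24 h. MIC was read by OD as in the broth assay.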

[29] = Stability of the compound assessed as trypsin (unknown origin)-mediated drug degradation at 1 mg/ml up to 24 hrs by LC-MS analysis; format: ADME; conditions: human
Outline: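 Compound at 1 mg/mL (solution before mixing) was incubated with trypsin in 0.1 M NH4HCO3 at 37 °C. Aliquots were taken from 0 min to 24 h, diluted with water and analyzed by LC-MS for new products and total ion current. A no-trypsin control was sampled at 0 and 24 h.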

[30] = test system: Staphylococcus aureus; test: Antibacterial activity against drug-sensitive Staphylococcus aureus MTCC 737 assessed as cytoplasmic membrane depolarization at MIC measured up to 12 mins by DiSC3(5) dye-based fluorimetric analysis; format: functional, organism-based; outline: as §6
[31] = test system: Staphylococcus aureus; test: Bactericidal activity against drug-sensitive Staphylococcus aureus MTCC 737 at 2 X MIC after 24 hrs by time-kill assay; format: functional, organism-based
Outline: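 S. aureus at ~1.8×10^6 CFU/mL in fresh media was exposed at MIC and 2× MIC. Samples were taken at 0, 1, 2, 3, 6 and 24 h and serially diluted 10-fold in 0.9% saline. They were plated on yeast-dextrose agar at 37 °C overnight, and colonies were counted as log10 CFU/mL.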

Structure (SMILES)	Activity [1]	Activity [3]	Activity [4]	MIC [5] [mg/L]	MIC [6] [mg/L]	MIC [7] [mg/L]	Activity [8]	MIC [11] [mg/L]	MIC [12] [mg/L]	MIC [14] [mg/L]	HC50 at 1 h [16] [µg/mL]	MIC [17] [mg/L]	selectivity ratio [18]	Retention_time [20] [min]	other results
CCCCCCN(Cc1c2ccccc2c(Cl)c2ccccc12)C(=O)[C@@H](N)CCCCN.O=C(O)C(F)(F)F.O=C(O)C(F)(F)F	Active	Active	Active	3.5	5.2	3.3	Active	2.4	16	2.8	82	1.6	50	13.6	Ratio [2]: 5; Activity [9]: Active; log10CFU/ml [10]: 6; Activity [13]: Active; Activity [15]: Active; Activity [19]: Active
CC[C@H](C)[C@H](NC(=O)CN)C(=O)NCC(=O)N[C@@H](CCCCN)C(=O)N[C@@H](Cc1ccccc1)C(=O)N[C@@H](CC(C)C)C(=O)N[C@@H](CCCCN)C(=O)N[C@@H](CCCCN)C(=O)N[C@@H](C)C(=O)N[C@@H](CCCCN)C(=O)N[C@@H](CCCCN)C(=O)N[C@@H](Cc1ccccc1)C(=O)NCC(=O)N[C@@H](CCCCN)C(=O)N[C@@H](C)C(=O)N[C@@H](Cc1ccccc1)C(=O)N[C@H](C(=O)N[C@@H](CCCCN)C(=O)N[C@H](C(=O)N[C@@H](CC(C)C)C(=O)N[C@@H](CCCCN)C(=O)N[C@@H](CCCCN)C(N)=O)[C@@H](C)CC)C(C)C [PEXIGANAN] (H-GIGKFLKKAKKFGKAFVKILKK-NH2)	–	–	–	–	8 (≈ 3.23 µM)	–	–	–	8 (≈ 3.23 µM)	16 (≈ 6.46 µM)	–	–	–	–	MIC [21]: 16 mg/L (≈ 6.46 µM); MIC [22]: 8 mg/L (≈ 3.23 µM); MIC [23]: 8 mg/L (≈ 3.23 µM); MIC [24]: 64 mg/L (≈ 25.8 µM)
CCCCCCN(Cc1cccc2ccccc12)C(=O)[C@@H](N)CCCCN.O=C(O)C(F)(F)F.O=C(O)C(F)(F)F	Active	Active	Active	25	54	34	Active	20	100	65	508	11	50	11.8	Activity [25]: Active; Activity [26]: Active; Activity [27]: Active; MIC [28]: 30 mg/L; Stability [29]: Stable; Activity [30]: Active; Activity [31]: Active
